From ChEMBL document CHEMBL3603828, “Imine/amide-imidazole conjugates derived from 5-amino-4-cyano-N1-substituted benzyl imidazole: Microwave-assisted synthesis and anticancer activity via selective topoisomerase-II-α inhibition” (Bioorg Med Chem, 2015) come the findings set out here.

Data set [1] concerns the target T1, DNA topoisomerase 2-alpha (Homo sapiens, UniProt P11388). In words: Inhibition of human topoisomerase-2 alpha assessed as reduction in enzyme-mediated kinetoplast DNA decatenation at 100 uM incubated for 30 mins by ethidium bromide staining based agarose gel electrophoresis method. In short, it runs like this: (§1)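 Reactions with 2–4 units purified human topoisomerase II and 150 ng kDNA were set up on ice. Buffer was Tris-HCl pH 8 with NaCl, MgCl₂, DTT, BSA and ATP, and drug was 100 µM. Incubation was 30 min at 37 °C, then SDS and proteinase K for 15 min. Products were resolved on 1% agarose with ethidium bromide, visualized under UV and quantified.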

The nature of data set [2]: Antiproliferative activity against human H460 cells by MTT assay. Type of data set: functional, cell-based. The following applies: NCI-H460. The method, boiled down:
(§2)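 Cells from NCCS were grown in DMEM with 10% FBS and antibiotics at 37 °C under 5% CO₂. They were seeded at 8000 cells/well after trypan blue counting. Compounds were made up as 100 mM DMSO stocks and diluted in serum-free DMEM. MTT was added and cells were held 4 h at room temperature in the dark. Formazan was dissolved in DMSO and read at 570 nm. Values are averages of three independent experiments, each run in triplicate.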
In general terms: Tetrazolium assays rely on reduction of a dye to a coloured formazan, in cell work by metabolically active cells.

For data set [3], the system named is PBMC. The experiment in a line: Cytotoxic activity against human PBMC by MTT assay. Type of data set: cell-based. The method, boiled down: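 Human peripheral blood mononuclear cells served as the normal control in an MTT read-out. Formazan was formed over 4 h at room temperature in the dark, dissolved in DMSO and read at 570 nm. Results are mean SD of three independent experiments.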

For data set [4], the system named is A549. The experiment in a line: Antiproliferative activity against human A549 cells by MTT assay. Type of data set: functional, cell-based. In short, it runs like this:
as §2

In data set [5] the test system is HepG2. In words: Antiproliferative activity against human HepG2 cells by MTT assay. Type of data set: functional, cell-based. The method, boiled down:
as §2

The subject of data set [6] is A549. In words: Induction of mitochondrial membrane depolarization in human A549 cells at 1 to 25 uM incubated for 24 hrs by JC1 staining based assay. Type of data set: functional, cell-based. The method, boiled down: (§3)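 Cells were seeded at 8000 per well and treated for 24 h. JC-1 dye was added directly to the medium for 30 min at 37 °C, then excess dye was washed off with PBS. Membrane potential was read as the OD590/OD527 ratio.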

The subject of data set [7] is HepG2. The experiment in a line: Induction of ROS generation in human HepG2 cells at 1 to 25 uM incubated for 24 hrs by DHE staining based assay. Type of data set: functional, cell-based. In short, it runs like this: (§4)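 Cells were seeded in DMEM/10% FBS at 8000 per well and treated for 24 h. They were washed with PBS, stained with DHE for 30 min at 37 °C and washed with ice-cold PBS. Fluorescence OD was then read on a microplate reader.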

In data set [8] the test system is A549. The experiment in a line: Induction of ROS generation in human A549 cells at 1 to 25 uM incubated for 24 hrs by DHE staining based assay. Type of data set: functional, cell-based. The method, boiled down: as §4
Data set [9] deals with NCI-H460. The experiment in a line: Induction of mitochondrial membrane depolarization in human H460 cells at 1 to 25 uM incubated for 24 hrs by JC1 staining based assay. The format is functional, cell-based. In short, it runs like this: as §3
For data set [10], the system named is HepG2. In words: Induction of mitochondrial membrane depolarization in human HepG2 cells at 1 to 25 uM incubated for 24 hrs by JC1 staining based assay. Type of data set: functional, cell-based. In short, it runs like this: as §3
Data set [11] addresses T2, DNA topoisomerase 1 (Homo sapiens) (UniProt P11387).
T2 sequence (whole entry): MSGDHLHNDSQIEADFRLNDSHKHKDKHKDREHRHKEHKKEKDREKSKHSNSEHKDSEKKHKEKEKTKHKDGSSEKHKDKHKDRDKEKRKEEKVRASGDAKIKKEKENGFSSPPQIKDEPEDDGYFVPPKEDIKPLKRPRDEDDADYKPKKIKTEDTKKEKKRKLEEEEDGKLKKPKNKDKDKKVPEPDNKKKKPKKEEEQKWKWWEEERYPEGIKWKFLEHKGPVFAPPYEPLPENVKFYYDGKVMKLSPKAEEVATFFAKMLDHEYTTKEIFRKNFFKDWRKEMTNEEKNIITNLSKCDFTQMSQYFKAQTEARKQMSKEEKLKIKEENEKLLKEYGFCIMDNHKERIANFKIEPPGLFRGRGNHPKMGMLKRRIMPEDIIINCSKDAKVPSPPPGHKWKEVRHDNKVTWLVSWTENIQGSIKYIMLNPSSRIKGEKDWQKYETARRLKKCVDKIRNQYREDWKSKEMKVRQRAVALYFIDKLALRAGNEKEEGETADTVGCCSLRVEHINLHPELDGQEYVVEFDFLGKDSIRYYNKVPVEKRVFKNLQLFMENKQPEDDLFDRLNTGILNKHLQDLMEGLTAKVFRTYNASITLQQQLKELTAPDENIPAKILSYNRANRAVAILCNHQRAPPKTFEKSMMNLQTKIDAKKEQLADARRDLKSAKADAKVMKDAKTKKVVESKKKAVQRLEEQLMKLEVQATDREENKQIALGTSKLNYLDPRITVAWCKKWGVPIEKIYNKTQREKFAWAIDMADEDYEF
In words: Inhibition of human topoisomerase-1 assessed as reduction in enzyme-mediated DNA relaxation at 100 uM incubated for 30 mins by ethidium bromide staining based agarose gel electrophoresis method. In short, it runs like this:
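Purified human Topo I was used with 250 ng supercoiled DNA. Buffer was Tris-HCl pH 7.9 with EDTA, NaCl, BSA, spermidine and glycerol. Compound was 100 µM in DMSO, with 30 min incubation at 37 °C. Reactions were stopped with SDS and proteinase K at 70 °C for 15 min. Products were run on 1% agarose in TAE.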

Data set [12] deals with T1, DNA topoisomerase 2-alpha. In words: Inhibition of human topoisomerase-2 alpha assessed as reduction in enzyme-mediated kinetoplast DNA decatenation incubated for 30 mins by ethidium bromide staining based agarose gel electrophoresis method. In short, it runs like this:
as §1

In data set [13] the test system is NCI-H460. The experiment in a line: Induction of ROS generation in human H460 cells at 1 to 25 uM incubated for 24 hrs by DHE staining based assay. The format is functional, cell-based. In short, it runs like this:
as §4

Calls of active or inactive are those of the source. The calls are words filed in the database; no cut-off is given here.

T1 sequence (P11388 whole entry): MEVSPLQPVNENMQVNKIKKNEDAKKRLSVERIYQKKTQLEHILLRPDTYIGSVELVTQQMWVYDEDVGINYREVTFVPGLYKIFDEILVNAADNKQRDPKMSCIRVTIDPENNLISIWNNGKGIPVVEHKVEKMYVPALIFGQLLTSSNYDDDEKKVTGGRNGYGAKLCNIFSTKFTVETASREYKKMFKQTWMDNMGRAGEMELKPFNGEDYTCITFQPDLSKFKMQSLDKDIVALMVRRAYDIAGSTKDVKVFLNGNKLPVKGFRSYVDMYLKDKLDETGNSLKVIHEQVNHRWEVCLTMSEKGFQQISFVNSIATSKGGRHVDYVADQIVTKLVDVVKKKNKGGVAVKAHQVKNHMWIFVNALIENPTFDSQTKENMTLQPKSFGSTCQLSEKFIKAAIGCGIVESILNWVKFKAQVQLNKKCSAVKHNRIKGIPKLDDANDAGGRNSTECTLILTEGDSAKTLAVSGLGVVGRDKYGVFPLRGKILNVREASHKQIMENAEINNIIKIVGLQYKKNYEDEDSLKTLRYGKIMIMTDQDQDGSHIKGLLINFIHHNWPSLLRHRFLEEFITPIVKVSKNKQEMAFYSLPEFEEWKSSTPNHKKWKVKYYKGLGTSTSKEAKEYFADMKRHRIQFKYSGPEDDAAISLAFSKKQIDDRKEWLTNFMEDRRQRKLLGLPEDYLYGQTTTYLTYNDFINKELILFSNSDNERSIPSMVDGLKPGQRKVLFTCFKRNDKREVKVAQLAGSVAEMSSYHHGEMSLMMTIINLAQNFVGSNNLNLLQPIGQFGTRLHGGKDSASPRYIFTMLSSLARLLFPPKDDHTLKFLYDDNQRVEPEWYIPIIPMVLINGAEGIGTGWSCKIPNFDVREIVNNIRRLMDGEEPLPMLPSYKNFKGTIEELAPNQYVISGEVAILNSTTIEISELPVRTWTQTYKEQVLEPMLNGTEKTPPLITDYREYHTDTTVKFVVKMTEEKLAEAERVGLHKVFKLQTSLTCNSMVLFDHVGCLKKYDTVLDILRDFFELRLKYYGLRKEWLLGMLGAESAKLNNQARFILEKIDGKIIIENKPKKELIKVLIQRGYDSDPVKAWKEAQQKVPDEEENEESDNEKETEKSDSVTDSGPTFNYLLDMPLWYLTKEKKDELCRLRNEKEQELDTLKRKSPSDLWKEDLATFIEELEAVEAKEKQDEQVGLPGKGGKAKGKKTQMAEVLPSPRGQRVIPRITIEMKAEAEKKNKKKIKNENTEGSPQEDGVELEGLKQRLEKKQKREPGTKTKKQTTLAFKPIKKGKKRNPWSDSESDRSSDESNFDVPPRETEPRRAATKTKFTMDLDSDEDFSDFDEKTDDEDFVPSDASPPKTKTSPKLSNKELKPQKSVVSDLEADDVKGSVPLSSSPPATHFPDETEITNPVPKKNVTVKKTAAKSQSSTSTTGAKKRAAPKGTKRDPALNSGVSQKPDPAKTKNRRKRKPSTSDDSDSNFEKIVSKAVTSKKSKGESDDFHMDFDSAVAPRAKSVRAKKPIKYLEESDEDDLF

What is called IC50 is the midpoint of a concentration-inhibition curve. `N#Cc1ncn(Cc2ccccc2Cl)c1/N=C/c1c[nH]c2ccccc12`: in [1], the inhibition result is “Active”. For the same molecule, the values for the IC50 in [2], in [4] and in data set [5] were 14.6 µM, 10.9 µM and 15 µM, respectively. In addition, in data set [3], the Activity entry is recorded as “Non-toxic”.

In the case of `COc1ccc(/C=N/c2c(C#N)ncn2Cc2ccccc2Cl)cc1OC`, the Activity result in data set [3] was “Non-toxic”. Besides, the IC50 in [4] and in [5] was above 50 µM each time.

On to `N#Cc1ncn(Cc2ccccc2Cl)c1/N=C/c1ccc(O)cc1`, for which the IC50 in data set [2] was above 40 µM; in data set [4], 35.1 µM; in data set [5] it was 38.2 µM. The Activity result in [3] was “Non-toxic”.

Take `COc1cc(/C=N/c2c(C#N)ncn2Cc2ccccc2Cl)ccc1O`: the Activity entry in data set [3] was “Non-toxic”. For the same molecule, the IC50 in data set [4] is 39 µM; in data set [5], above 40 µM.

On to `COc1ccc(OC)c(/C=N/c2c(C#N)ncn2Cc2ccccc2Cl)c1`, for which the IC50 in data set [2] was 28.3 µM; in data set [4] it was 18 µM; in data set [5], 20 µM. Moreover, the Activity entry in data set [3] was “Non-toxic”.

`N#Cc1ncn(Cc2ccccc2Cl)c1/N=C/c1ccc(Cl)cc1`: the half-maximal inhibitory concentration (IC50) is 28.1 µM in data set [2], 30.8 µM in data set [4] and 31 µM in data set [5]. The Activity result in data set [3] is listed as “Non-toxic”.

For `N#Cc1ncn(Cc2ccccc2Cl)c1/N=C/c1ccccc1[N+](=O)[O-]`, the Activity result in [3] was “Non-toxic”. The IC50 in data set [4] was 37 µM; in data set [5], 40 µM.

`N#Cc1ncn(Cc2ccccc2Cl)c1/N=C/c1cc(Cl)cc(Cl)c1O`: the outcome in data set [6], in [9] and in data set [10] was Active. Moreover, the inhibition result in data set [1] was “Active”. For the same molecule, the Activity result in data set [7] was “Dose-dependent effect”; in data set [8], “Dose-dependent effect”; in data set [3], “Non-toxic”; in data set [13] it was “Dose-dependent effect”. Also, the IC50 in data set [2] amounted to 11.2 µM; in [4] it was 7.5 µM; in data set [12], 34.9 µM; in data set [5] it was 12 µM. In addition, in data set [11], the inhibition result was “inactive”.

Turning to `COc1cc([C@@H]2c3cc4c(cc3[C@@H](O[C@@H]3O[C@@H]5CO[C@@H](C)O[C@H]5[C@H](O)[C@H]3O)[C@H]3COC(=O)[C@H]23)OCO4)cc(OC)c1O` [ETOPOSIDE], the inhibition result in data set [1] was “Active”. Also, the IC50 in [2] was above 30 µM; in data set [4], 18.2 µM; in data set [5] it was 20.9 µM. Moreover, the Activity result in data set [3] is “Non-toxic”.
